{"source": "ChEMBL document CHEMBL1127578", "about": "“Phospholipase C inhibitors: a new class of cytotoxic agents” (J Med Chem, 1994)", "key": {"[1]": {"test": "Inhibitory activity against phospholipase C isolated from human melanoma; call rule not given here", "outline": "(§1)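 PI-specific PLC partially purified from RPMI 7272 human melanoma xenografts in nude mice (Q-Sepharose then heparin-Sepharose, 0.35 M NaCl eluate), 20–30 μg protein. Enzyme preincubated with compound 5 min at 37 °C in 25 mM imidazole pH 7.2, 100 mM KCl, 1 mM CaCl2, 0.8 mg/mL deoxycholate. Reaction started with 1 mM phosphatidylinositol, run 15 min at 37 °C, stopped with EDTA.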"}, "[2]": {"test": "pKa value was determined", "type": "physicochemical"}, "[3]": {"test": "Inhibitory activity against phospholipase C isolated from human melanoma; IN-Inactive", "outline": "as §1"}}, "data": [{"smiles": "CCCCCCCCCCCCOc1ccc2oc(=O)c([N+](=O)[O-])cc2c1", "values": [{"measurement": "IC50", "setting": "[1]", "result": 68.6, "unit": "µg/mL"}]}, {"smiles": "O=[N+]([O-])C1=Cc2ccccc2OC1Nc1cccc([N+](=O)[O-])c1", "note": "(stereo unspecified)", "values": [{"measurement": "IC50", "setting": "[1]", "result": 7.5, "unit": "µg/mL"}, {"measurement": "pKa", "setting": "[2]", "result": 2.47}]}, {"smiles": "COc1ccc2oc(=O)c([N+](=O)[O-])cc2c1", "values": [{"measurement": "IC50", "setting": "[1]", "result": 31, "unit": "µg/mL"}]}, {"smiles": "O=[N+]([O-])C1=Cc2ccccc2OC1n1cccn1", "note": "(stereo unspecified)", "values": [{"measurement": "IC50", "setting": "[1]", "result": 21, "unit": "µg/mL"}, {"measurement": "pKa", "setting": "[2]", "result": 2.48}]}, {"smiles": "O=c1oc2ccc(O)cc2cc1[N+](=O)[O-]", "values": [{"measurement": "IC50", "setting": "[1]", "result": 10.9, "unit": "µg/mL"}]}, {"smiles": "CC(=O)Oc1cccc2cc([N+](=O)[O-])c(=O)oc12", "values": [{"measurement": "IC50", "setting": "[1]", "result": 36, "unit": "µg/mL"}]}, {"smiles": "O=[N+]([O-])C1=Cc2ccccc2OC1Nc1ccc([N+](=O)[O-])cc1", "note": "(stereo unspecified)", "values": [{"measurement": "IC50", "setting": "[1]", "result": 14.4, "unit": "µg/mL"}, {"measurement": "pKa", "setting": "[2]", "result": 1}]}, {"smiles": "C=CCCCCCCCCC(=O)Oc1ccc2oc(=O)c([N+](=O)[O-])cc2c1", "values": [{"measurement": "IC50", "setting": "[1]", "result": 3.2, "unit": "µg/mL"}]}, {"smiles": "O=c1oc2cc(O)ccc2cc1[N+](=O)[O-]", "values": [{"measurement": "IC50", "setting": "[3]", "result": "Not Active"}]}, {"smiles": "COc1ccc(NC2Oc3ccccc3C=C2[N+](=O)[O-])cc1", "note": "(stereo unspecified)", "values": [{"measurement": "IC50", "setting": "[1]", "result": 12.9, "unit": "µg/mL"}, {"measurement": "pKa", "setting": "[2]", "result": 5.31}]}, {"smiles": "CC(=O)Oc1ccc2oc(=O)c([N+](=O)[O-])cc2c1", "values": [{"measurement": "IC50", "setting": "[1]", "result": 16, "unit": "µg/mL"}]}, {"smiles": "CCCCCCCCCCCCCCCC(=O)Oc1ccc2oc(=O)c([N+](=O)[O-])cc2c1", "values": [{"measurement": "IC50", "setting": "[1]", "result": 28.5, "unit": "µg/mL"}]}, {"smiles": "O=[N+]([O-])C1=Cc2ccccc2OC1N1CCOCC1", "note": "(stereo unspecified)", "values": [{"measurement": "IC50", "setting": "[1]", "result": 5, "unit": "µg/mL"}, {"measurement": "pKa", "setting": "[2]", "result": 8.33}]}, {"smiles": "CCCCCCCOc1ccc2oc(=O)c([N+](=O)[O-])cc2c1", "values": [{"measurement": "IC50", "setting": "[3]", "result": "Not Active"}]}, {"smiles": "COc1cccc(NC2Oc3ccccc3C=C2[N+](=O)[O-])c1", "note": "(stereo unspecified)", "values": [{"measurement": "IC50", "setting": "[1]", "result": 6.6, "unit": "µg/mL"}, {"measurement": "pKa", "setting": "[2]", "result": 4.2}]}, {"smiles": "O=c1oc2c(O)cccc2cc1[N+](=O)[O-]", "values": [{"measurement": "IC50", "setting": "[1]", "result": 24.8, "unit": "µg/mL"}]}, {"smiles": "CCCCOc1ccc2oc(=O)c([N+](=O)[O-])cc2c1", "values": [{"measurement": "IC50", "setting": "[1]", "result": 33.9, "unit": "µg/mL"}]}, {"smiles": "C=CCCCCCCCCOc1ccc2oc(=O)c([N+](=O)[O-])cc2c1", "values": [{"measurement": "IC50", "setting": "[1]", "result": 45.1, "unit": "µg/mL"}]}, {"smiles": "CC(C)Oc1ccc2oc(=O)c([N+](=O)[O-])cc2c1", "values": [{"measurement": "IC50", "setting": "[1]", "result": 23.5, "unit": "µg/mL"}]}, {"smiles": "CCCCCCCCCCOc1ccc2oc(=O)c([N+](=O)[O-])cc2c1", "values": [{"measurement": "IC50", "setting": "[3]", "result": "Not Active"}]}, {"smiles": "O=[N+]([O-])C1=Cc2ccccc2OC1Nc1ccccc1", "note": "(stereo unspecified)", "values": [{"measurement": "IC50", "setting": "[1]", "result": 11.7, "unit": "µg/mL"}, {"measurement": "pKa", "setting": "[2]", "result": 4.4}]}, {"smiles": "CCCCCCCC(=O)Oc1ccc2oc(=O)c([N+](=O)[O-])cc2c1", "values": [{"measurement": "IC50", "setting": "[1]", "result": 4.3, "unit": "µg/mL"}]}, {"smiles": "CC(=O)Oc1ccc2cc([N+](=O)[O-])c(=O)oc2c1", "values": [{"measurement": "IC50", "setting": "[3]", "result": "Not Active"}]}, {"smiles": "O=c1oc2ccc(OCCCCCCCCO)cc2cc1[N+](=O)[O-]", "values": [{"measurement": "IC50", "setting": "[1]", "result": 9.6, "unit": "µg/mL"}]}, {"smiles": "CCCCCCCCCCCCCCCC(=O)Oc1ccc2cc([N+](=O)[O-])c(=O)oc2c1", "values": [{"measurement": "IC50", "setting": "[3]", "result": "Not Active"}]}, {"smiles": "CCCCCCCC(=O)Oc1cccc2cc([N+](=O)[O-])c(=O)oc12", "values": [{"measurement": "IC50", "setting": "[1]", "result": 17, "unit": "µg/mL"}]}, {"smiles": "CCCCCCCC(=O)Oc1ccc2cc([N+](=O)[O-])c(=O)oc2c1", "values": [{"measurement": "IC50", "setting": "[3]", "result": "Not Active"}]}, {"smiles": "CCCCCCCCCCCCCCCC(=O)Oc1cccc2cc([N+](=O)[O-])c(=O)oc12", "values": [{"measurement": "IC50", "setting": "[1]", "result": 47, "unit": "µg/mL"}]}, {"smiles": "COc1ccccc1NC1Oc2ccccc2C=C1[N+](=O)[O-]", "note": "(stereo unspecified)", "values": [{"measurement": "IC50", "setting": "[1]", "result": 4.5, "unit": "µg/mL"}, {"measurement": "pKa", "setting": "[2]", "result": 2.52}]}, {"smiles": "O=[N+]([O-])C1=Cc2ccccc2OC1Nc1ccccc1[N+](=O)[O-]", "note": "(stereo unspecified)", "values": [{"measurement": "IC50", "setting": "[1]", "result": 6, "unit": "µg/mL"}, {"measurement": "pKa", "setting": "[2]", "result": -0.26}]}, {"smiles": "O=c1oc2ccccc2cc1[N+](=O)[O-]", "values": [{"measurement": "IC50", "setting": "[1]", "result": 16.1, "unit": "µg/mL"}]}, {"smiles": "CCCCCCOc1ccc2oc(=O)c([N+](=O)[O-])cc2c1", "values": [{"measurement": "IC50", "setting": "[3]", "result": "Not Active"}]}]}
